The values that follow come from PubChem BioAssay AID463079 (The Scripps Research Institute Molecular Screening Center, 2010).

Screen size: about 330,000 compounds; about 2,000 (0.61%) were called active. The full list was thinned out, with actives kept by preference. Unmarked numbers belong to inactive results.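 How the source made its calls: active means inhibition above that plate's mean sample inhibition plus 3 SD (cut at about 26% in these data); inactive means the rest.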

The nature of this test: nonselective Gq signaling inhibition in CHO cells – cell-based, fluorescence, Fluo-8 calcium dye, counter-screen for OX1R antagonist project, primary screen (AID 463079).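 Further: 0% = ATP-challenged DMSO wells and 100% = DMSO wells without ATP.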 The conditions noted are these: parental CHO-K1, ATP-induced calcium, Fluo-8 fluorescence; at 5.6 µM; hits give high values. In outline:
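Test system: parental CHO cells; detection: calcium-sensitive Fluo-8 fluorescence; evaluation: percent inhibition of calcium signal; also added: ATP as calcium-mobilizing challenge; repeats: one well per compound; control set: ATP-challenged DMSO wells low, unchallenged DMSO wells high; compound: single nominal dose of 5.6 µM per compound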
A general note: Counterscreens check selectivity or assay interference.
Turning to `Cc1ccc(C)c(S(=O)(=O)N2CCN(c3ncnc4sccc34)CC2)c1`, the inhibition (usually the change of the read-out against control, counted positive when it falls) is 62.3% (active).

For `Cc1cccc(-c2nc3c(c(SCC(=O)N4CCOCC4)n2)CCCC3)c1`, the inhibition was -8.39%.

As to `Cc1ccc2cc(CCNC(=O)c3ccc4c(c3)OCO4)c(=O)[nH]c2c1`, the inhibition was -18%. Regarding `CCOC(=O)N1CCN(C(=O)CSc2nc(=O)n3cccc(C)c3n2)CC1`, the inhibition is -15.5%. Consider `CC(C)(C)c1ccc(CCC2OCC(CN3CCOCC3)O2)cc1` (stereo unspecified), for which the inhibition was -9.27%.

As to `OC(CNCCc1ccc(Cl)cc1Cl)COc1ccccc1` (stereo unspecified), the inhibition is -7.3%. As for `CC1(C)C=Cc2c(ccc3c2OC[C@@H](c2ccc(O)cc2O)C3)O1`, the inhibition was 94.3% (active).

Consider `CSc1ccccc1C(=O)Nc1cccc(C(C)=O)c1`, for which the inhibition is -10%. Consider `CC1(NC(=O)CCS(=O)(=O)c2ccc(Cl)cc2)CCS(=O)(=O)C1` (stereo unspecified), for which the inhibition is -11.8%. With `N#Cc1ccc(C(=O)Nc2nc(-c3cccs3)c(C(=O)C(F)(F)F)s2)cc1`, the inhibition was 25.4% (active). `CN1CCC(=NNC(=O)CN(c2cccc(Cl)c2)S(C)(=O)=O)CC1`: the inhibition was -9.11%.

With `CC(=O)Oc1ccccc1C(=O)Nc1ncc([N+](=O)[O-])s1`, the inhibition was 39% (active).

As for `CC(=O)c1c(C)oc2ccc(NS(=O)(=O)c3ccccc3)cc12`, the inhibition is -0.19%. Turning to `S=C(NCC1COc2ccccc2O1)Nc1ccc(Br)cc1` (stereo unspecified), the inhibition was 1.75%. On to `Cc1ccc2cccc(O)c2[n+]1[O-]`, for which the inhibition was -4.21%. For the compound `CN(C)S(=O)(=O)N1CCN(c2ccc([N+](=O)[O-])cc2)CC1`, the inhibition was 29% (active). On to `COc1ccc(N2CCN(C(=O)CCc3nc(-c4ccc(C)cc4)no3)CC2)cc1`, for which the inhibition was -13.6%. As for `Cc1ccc(S(=O)(=O)N(CC(=O)N2CCc3ccccc3C2)c2cccc(Cl)c2)cc1`, the inhibition was -23.4%. `O=C(c1ccc(Br)o1)N1CCN(CCOc2ccccc2)CC1`: the inhibition is -7.03%. Turning to `CCc1cc2c(=O)c(-c3ccon3)c(N)oc2cc1OC`, the inhibition was -10.2%.

With `COc1cc(C(=O)N2C(=O)c3cccc(N)c3C2=O)cc(OC)c1OC`, the inhibition is -9.7%. As for `CC(C)(C)c1ccc(SCCc2ccncc2)cc1`, the figure is 28.1%; as for `CC(C)CC(=O)N=C1SC2CS(=O)(=O)CC2N1CCc1ccccc1` (stereo unspecified), -2.34%; as for `N#C/C(=C/c1ccc(Cl)cc1)NC(=O)c1ccccc1`, 50.3% (active). As for `O=C(Nc1ccc(NC(=O)c2ccco2)c(Cl)c1)c1cccc([N+](=O)[O-])c1`, the figure is -6.79%.

Regarding `O=C(COC(=O)c1ncc(Cl)c(Cl)c1Cl)NCc1cccs1`, the inhibition is -15.5%. For `Cc1cc(OCCCCOc2ccc(C#N)cc2)ccc1[N+](=O)[O-]`, the inhibition is 44.9% (active).

For the compound `O=C(CC(O)(C(F)(F)F)C(F)(F)F)Nc1ccc(Cl)c(Cl)c1`, the inhibition is 72.5% (active). As for `Cc1ccc(NC(=O)CSc2cccc3cccnc23)c(C)c1`, the figure is 0.17%; as for `Cc1nn(C)cc1C(=O)c1ccccc1`, -6.65%. The figure for `Cc1cccc(NC(=O)c2cccnc2Cl)n1` is 1.32%; for `O=C(NCC(=O)N1CCCC(C(F)(F)F)C1)c1ccccc1F` (stereo unspecified) it is -5.99%; for `COC(=O)Cn1c(=NC(=O)c2cc(OC)c(OC)c(OC)c2)sc2cc(OC)ccc21` it is -4.35%.

As to `COCCCNC(=O)c1ccc(CNS(=O)(=O)c2ccc(NC(C)=O)cc2)cc1`, the inhibition was -6.87%. Consider `Cn1c(Cc2cccc3ccccc23)nnc1SCC(=O)N1CCN(c2cccc(Cl)c2)CC1`, for which the inhibition was -6.75%. On to `Cc1cc(OC(=O)c2ccc(Cl)cc2)cc(=O)n1C`, for which the inhibition is -3.96%. As for `CC(C)(C)CN1C(=O)C(=O)NC[C@H]1Cc1cccc2ccccc12`, the figure is -9.71%; as for `COCC(=O)Nc1cc(C(=O)OC)cc(C(=O)OC)c1`, -1.27%. Regarding `Cc1ccc(NC(=O)CN(C)CC(=O)Nc2cccc(F)c2)cc1[N+](=O)[O-]`, the inhibition was 68.4% (active).

With `CCCC(C)C(=O)OCC(=O)Nc1c(Br)cc(C)cc1Br` (stereo unspecified), the inhibition was -8.47%. For the compound `CC(=O)c1c(C)[nH]c(C(=O)COC(=O)c2cccc(S(=O)(=O)N(C)c3ccccc3)c2)c1C`, the inhibition is 74.8% (active). In the case of `COc1cc(OC)c(N2CC(C(=O)Nc3cc(Cl)ccc3N3CCOCC3)CC2=O)cc1Cl` (stereo unspecified), the inhibition was -16.6%. For the compound `CC(=O)c1c(C)[nH]c(C(=O)COc2ccc3c(C)cc(=O)oc3c2)c1C`, the inhibition is 1.48%.

In the case of `CCc1ccccc1NC(=O)c1ccc2snnc2c1`, the inhibition is -1.87%. For `CC(=O)Nc1ccccc1Sc1ccc2c3c(cccc13)C(=O)N(c1ccc(C)cc1)C2=O`, the inhibition is -4.4%. Take `CC(=O)N1c2ccc(S(=O)(=O)N3CCCC(C(=O)Nc4cccc(Cl)c4)C3)cc2CC1C` (stereo unspecified): the inhibition is -6.72%. The figure for `COc1cc2c(cc1OC)C(C(=O)NCc1ccco1)C1c3ccccc3CCN1C2=O` (stereo unspecified) is -23.7%.

As for `Cc1ccc(C(=O)OC2CCCN(C)C2)cc1` (stereo unspecified), the inhibition is -15%. As to `COc1ccc(NC(=O)CC2SC(N3CCCCC3)=NC2=O)cc1OC` (stereo unspecified), the inhibition is -5.72%. `COCCCNc1nc2c(-c3cccc(C)c3)nnn2c2ccc(Cl)cc12`: the inhibition is -27.9%. As to `Cc1ccc(NC(=O)c2sccc2C)cc1[N+](=O)[O-]`, the inhibition is -13%. For `CCOc1ccc(/C=N/NC(N)=S)cc1`, the inhibition was -2.97%. On to `CC[C@]12c3[nH]c4ccc(Cl)cc4c3CCN1C(=O)[C@@H](CC(=O)NCCCOC)C[C@@H]2C(=O)N1CCN(C(=O)C2CC2)CC1`, for which the inhibition is -12.5%. The figure for `COCCOC(=O)c1[nH]c2c(c1C)C(=O)CC(c1ccc(OC)cc1)C2` (stereo unspecified) is -15.7%; for `O=S(=O)(c1ccc(Cl)s1)N1CCC2(CC1)OCCO2` it is -9.61%; for `Cc1nc(CNS(=O)(=O)c2ccc(Oc3ccccc3)cc2)cs1` it is 44.4% (active). `COc1ccc(S(=O)(=O)NCCCCOc2ccc(Cl)cc2)cc1`: the inhibition was 62.1% (active). For the compound `O=C1c2ccccc2C(=O)N1CCC#Cc1ccc2cc(C3(O)CCCCC3)oc(=O)c2c1`, the inhibition is -14.2%.

For `COc1ccc(NC(=O)CC2C(=O)OCC3CCCCN32)cc1Cl` (stereo unspecified), the inhibition is -17.2%. `CC1CC(C)CN(C(=O)COC(=O)c2ccc3ncsc3c2)C1` (stereo unspecified): the inhibition was -8.36%. Regarding `CC1C/C(=N/NC(=O)c2cccs2)CC(C)(C)C1` (stereo unspecified), the inhibition is 5.84%. With `COc1ccc(NS(=O)(=O)c2ccc(NC(=S)NC(=O)CC(C)C)cc2)cc1`, the inhibition is 44.3% (active).

For `COc1ccc(CC(NC(C)=O)C(=O)NC2CCN(C(=O)Nc3ccc(C#N)cc3)CC2)cc1OC` (stereo unspecified), the inhibition was -6.58%. On to `CC(C)CNC(=O)C(=O)Nc1ccc(N(C)C)cc1`, for which the inhibition was -6.25%.

With `O=C(O)CSc1c2c(nc3cc(C(=O)Nc4cccc(C(F)(F)F)c4)ccc13)CCCC2`, the inhibition was -7.81%. Regarding `COc1ccc(CNc2ncnc3ccccc23)cc1`, the inhibition was 30% (active). Consider `N#CC1(NC(=O)COC(=O)Cc2n[nH]c(=O)c3ccccc23)CCCCC1`, for which the inhibition was -1.72%. Take `O=C1[C@@H](c2ccccc2)[C@@H](c2ccccc2)N1c1cccnc1`: the inhibition was 3.04%.

`CCOc1cccc(C(=O)Nc2nnc(-c3cccs3)s2)c1`: the inhibition was -10.2%.

Take `O=C(NCCC(=O)N1O[C@@H]2C=C[C@H]1C2)OCC1c2ccccc2-c2ccccc21`: the inhibition is -10.5%. For `Cc1c(Cl)cccc1NC(=S)N(Cc1ccccc1)Cc1cccnc1`, the inhibition was -0.95%. As for `O=C(CO/N=C/c1ccccc1O)NNC(=O)c1ccccc1Cl`, the figure is 2.58%. In the case of `O=C(O)c1ccc2c3c(cccc13)C(=O)N(OS(=O)(=O)c1ccccc1)C2=O`, the inhibition was -10.1%.

Regarding `CCN1/C(=C\c2ccc3ccccc3[n+]2CC)Sc2cc(C)ccc21`, the inhibition was 79.6% (active).

For the compound `CCCN1C(=O)C(NS(=O)(=O)c2ccc(N)cc2)(C(F)(F)F)C(C(=O)OC)=C1C` (stereo unspecified), the inhibition is -9.93%. As for `CCC(C(=O)Nc1ccc2c(c1)OCCO2)c1ccccc1` (stereo unspecified), the figure is -14.5%; as for `O=S(=O)(c1cccc(Cn2nnc(-c3ccc(F)cc3)n2)c1)N1CCOCC1`, 41.7% (active). `O=C(N/C(=C\c1ccc(F)cc1)C(=O)N1CCCCCC1)c1ccccc1`: the inhibition was -14%. Regarding `CS(=O)(=O)N(CC(=O)Nc1ccc(Cl)c(Cl)c1)C1CCCCC1`, the inhibition was -5.86%. Consider `CSC1=NC2(C)CCCCC2C12C=CC(=O)C=C2` (stereo unspecified), for which the inhibition was -8.36%. The figure for `CCOC(=O)C1CCCN(C(=O)c2cccc(S(=O)(=O)N3CCOCC3)c2)C1` (stereo unspecified) is -2.51%; for `Cc1nc(CNS(=O)(=O)c2cc([N+](=O)[O-])ccc2C)cs1` it is -14.4%; for `Cc1ccc(O)c(NC(=S)NC(=O)COc2ccc(Br)cc2)c1` it is 58.4% (active).

`Cc1ccnc(-n2sc3ccccc3c2=O)n1`: the inhibition was 46.3% (active).

For `Cc1ccc(S(=O)(=O)NCc2csc(C)n2)c(C)c1`, the inhibition is -13.8%.

For the compound `CC(NC(=O)C1CCCN(S(=O)(=O)c2ccc(-n3cnnn3)cc2)C1)c1ccc(F)cc1` (stereo unspecified), the inhibition is -12.5%.

For the compound `Cc1ccc(S(=O)(=O)N2CCN(C(=O)COC(=O)c3c(C)noc3C)CC2)c(C)c1`, the inhibition was -5.91%.

`C=CCSc1nsc(NC(=O)Nc2cccc(C(C)=O)c2)n1`: the inhibition was 46.6% (active). `Cc1ccc(-c2nnn(CC(=O)N(CCO)C(C(=O)NC(C)(C)C)c3ccncc3)n2)cc1` (stereo unspecified): the inhibition is -17.6%. With `O=C(NC(=S)NC1CCSC1=O)c1ccccc1F` (stereo unspecified), the inhibition was -7.55%. `Cc1ccc(Cl)c(NC(=O)CN(C)CC(=O)Nc2ccc(F)c(F)c2F)c1Cl`: the inhibition is -2.12%.
